The list is not random: actives were taken first. Their share in the collection is about 4.7%.
m5-HT2A agonist: activates the mouse 5-HT2A serotonin receptor; activation, % at 7.6 µM; P35363; CHO-K1 mHTR2A beta-arrestin complementation, luminescence; percent of 30 µM serotonin response; hit rate 0.66% among 360,000;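 active = activation above a run cutoff, the mean activation of all tested compounds plus 3 SD, cut at about 14% in these data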
MC4R ag barr: agonists of human melanocortin 4 receptor (MC4R) beta-arrestin. P32245. U2OS MC4R beta-arrestin complementation, luminescence; percent of melanotan II response, DMSO zero. activation, % at 8.9 µM. hit rate 0.98% among 360,000. AID 540308;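 active = activation above a per-plate cutoff, the mean activation of sample wells on that plate plus 3 SD, cut at about 8% in these data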
FXN GAA850 act: frataxin GAA850 promoter activation; HEK293 lucGAA850 FXN promoter luciferase reporter, 24 h; percent of 10 µM SAHA response; activation, % at 6 µM; hit rate 0.56% among 360,000; AID 540364;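 active = activation above the average of all compounds screened plus 3 SD, cutoff fixed separately per campaign, cut at about 7.5% in these data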
AHR act: activators of human aryl hydrocarbon receptor. hit rate 2.5% among 320,000. AHR-responsive luciferase reporter cells, luminescence. P35869. activation, % at 5 µM; in the data active = activation above about 47%
MC4R antag cAMP: human MC4R antagonism in cAMP assay; P32245; MC4R-expressing cells, MTII-stimulated cAMP, LANCE TR-FRET; inhibition, % at 6.5 µM; hit rate 0.48% among 360,000;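 active = inhibition above its plate's cutoff, the mean of tested wells on that plate plus 3 SD, cut at about 29% in these data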
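System: U2OS cells stably expressing human melanocortin 4 receptor (MC4R). Reagent: Melanotan II challenge after compound preincubation. Doses: 6.5 µM. Times: 30-min compound, 1-h challenge, 1-h detection, room temperature. Measured by: TR-FRET with Eu-cAMP and labeled anti-cAMP, 671 nm. Replicates: singlicate.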
AHR act confirm: confirmation of human aryl hydrocarbon receptor activators; activation, % at 9 µM; AID 2845; hit rate 87% among 2,300; shares compounds with AHR act; human cells, AHR-responsive luciferase reporter, luminescence; in the data active = activation above about 49%;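 note: HepG2 hepatoma cells carrying a DRE-driven firefly luciferase reporter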
PXR act counter: PXR activation, counter-screen for AHR activators; shares compounds with AHR act; cell-based PXR reporter, luciferase luminescence; activation, % at 11.6 µM; hit rate 88% among 2,300; AID 434939; in the data active = activation above about 11%;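 note: human hepatoma DPX-2 cells expressing full-length human PXR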
Target sequence (O75469 whole entry, looked up): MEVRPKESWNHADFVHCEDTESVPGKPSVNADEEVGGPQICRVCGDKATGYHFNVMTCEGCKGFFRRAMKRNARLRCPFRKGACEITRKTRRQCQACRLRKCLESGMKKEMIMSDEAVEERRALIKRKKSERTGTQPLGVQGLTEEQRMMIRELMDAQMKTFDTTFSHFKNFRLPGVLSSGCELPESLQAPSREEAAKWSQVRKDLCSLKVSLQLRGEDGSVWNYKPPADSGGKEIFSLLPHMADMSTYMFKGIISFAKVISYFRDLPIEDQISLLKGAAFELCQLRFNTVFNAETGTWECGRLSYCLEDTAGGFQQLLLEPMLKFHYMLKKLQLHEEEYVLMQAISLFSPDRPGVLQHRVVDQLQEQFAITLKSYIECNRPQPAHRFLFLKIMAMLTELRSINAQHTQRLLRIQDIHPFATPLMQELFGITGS
Large screens that a line does not name were inactive (follow-up assays come after a bar, where shown).

Cc1ccccc1OCC(=O)N1CCCc2ccccc21	none
O=C1C=C(c2cccc(Br)c2)C[C@@H](c2ccc3c(c2)OCO3)C1	AHR act 86 | AHR act confirm 83 | PXR act counter 33
CCOC(=O)[C@]12CCCC=C1N(Cc1ccc(Cl)cc1Cl)C(=O)[C@H](CC(=O)N1CCSCC1)C2	none (no result: MC4R ag barr, FXN GAA850 act, AHR act, MC4R antag cAMP)
Cc1[nH]c2ccccc2c1C(=O)/C=C/c1ccccc1	AHR act 166 | AHR act confirm 140 | PXR act counter 200
COc1cccc(C2=CC(=O)C[C@H](c3ccc4c(c3)OCO4)C2)c1OC	AHR act 120 | AHR act confirm 109 | PXR act counter 148
CCCCC[C@@H]1C=C(C(=O)O)[C@H](c2ccc3c(c2)OCO3)N1S(=O)(=O)c1ccc(C)cc1	none
C/C(CC(=O)Nc1ccc(Cl)cc1C(F)(F)F)=N\NC(=O)c1cccs1	none
Cc1ccccc1-c1cnc(C(O)c2ccc(Cl)c(F)c2)[nH]1 (stereo not given)	none (no result: AHR act)
COc1ccc(/C=N/NC(=O)c2ccn[nH]2)cc1COc1ccc(Cl)cc1	AHR act 87 | AHR act confirm inactive | PXR act counter 11
C[C@@H]1CN([C@@H](C)CO)C(=O)CCCn2nncc2CO[C@H]1CN(C)Cc1ccc2cccnc2c1	none (no result: AHR act)
O=C(NC(=S)NCCc1ccccn1)c1ccccc1	AHR act 100 | AHR act confirm 62 | PXR act counter 12
COc1ccc2[nH]c3c(=O)n4c(nc3c2c1)SCC4	none
CCc1cccc2sc(N3CCN(C(=O)c4ccc([N+](=O)[O-])o4)CC3)nc12	none
Clc1nc2ccccc2cc1-c1nnn(-c2ccccc2Br)n1	none
C=C(C)c1cccc(C(C)(C)NC(=O)N2CCN(CC)CC2)c1	none
CC1(C)CC(=O)C=C(c2ccc(-c3ccc4[nH]ccc4c3)cc2)C1=O	none (no result: AHR act)
CCOc1ccc2nc(NC(=O)Nc3cccs3)sc2c1	AHR act 96 | AHR act confirm 90 | PXR act counter 12
CC(=O)Nc1cccc(C(=O)Nc2cc(C(F)(F)F)ccc2-n2cncn2)c1	none (no result: AHR act)
COC(=O)CN1C(=O)CSc2ccc(S(=O)(=O)N3CCC(C)CC3)cc21	none (no result: AHR act)
O=C(CCl)N=c1sccn1Cc1cccc2ccccc12	none (no result: AHR act)
COc1ccc2[nH]c3c(N4CC(C)OC(C)C4)ncnc3c2c1 (stereo not given)	AHR act 126 (no result: m5-HT2A agonist, MC4R ag barr, FXN GAA850 act, MC4R antag cAMP) | AHR act confirm 94 | PXR act counter 22
N#Cc1ccccc1NC(=O)COc1ccccc1C(=O)Nc1ccccc1	AHR act 93 | AHR act confirm 95 | PXR act counter 41
O=C(Nc1ccccc1)c1cc([N+](=O)[O-])ccc1Cl	AHR act 88 | AHR act confirm 95 | PXR act counter 14
Cc1ccc(S(=O)(=O)N2CCN(S(=O)(=O)N3CCCCC3)CC2)cc1C	none
COc1ccc2c(c1)C(=NNc1ccc(C(=O)O)cc1)c1cc(OC)ccc1-2	AHR act 86 | AHR act confirm 108 | PXR act counter 11
COc1cc2c(cc1NC(=O)c1cccc(S(=O)(=O)N(C)C)c1)oc1ccccc12	AHR act 79 | AHR act confirm 65 | PXR act counter 42
COc1cccc(C2=NC(C)(C)NC(c3ccccc3O)C2)c1 (stereo not given)	AHR act 82 | AHR act confirm inactive | PXR act counter 52
CC(C)[C@H](NS(=O)(=O)c1ccccc1F)C(=O)OCC(=O)Nc1cccc(S(N)(=O)=O)c1	none
COc1cc2c(cc1NC(=O)C(C)OC(=O)/C=C/c1ccc(OC(F)F)cc1)oc1ccccc12 (stereo not given)	AHR act 144 | AHR act confirm 107 | PXR act counter 30
O=C1NC(c2cccs2)Nc2sc3c(c21)CCCC3 (stereo not given)	AHR act 93 | AHR act confirm 128 | PXR act counter 37
O=C(CN1CCCc2ccccc21)Nc1cccc(S(=O)(=O)N2CCCC2)c1	none (no result: AHR act)
NC(=S)N/N=C/c1ccc(-c2ccc([N+](=O)[O-])cc2)o1	AHR act 92 | AHR act confirm 118 | PXR act counter 14
COc1ccc(S(=O)(=O)N2CCC(C(=O)Oc3ccc(C)cc3)CC2)cc1OC	none
COc1ccc(C(=O)NCC(=O)OCC(=O)Nc2ncc(Cl)cc2Cl)cc1[N+](=O)[O-]	none
Cc1[nH]c2ccccc2c1C(=O)/C=C\c1ccccc1Cl	AHR act 157 | AHR act confirm 112 | PXR act counter 78
CCCCn1c(N)c(N(CCOC)C(=O)c2ccc(-c3ccc([N+](=O)[O-])cc3)o2)c(=O)[nH]c1=O	none

Bioassay records from PubChem.
